Like-named read-outs stand apart in the source and are kept apart here.
How the values were obtained:
[1] = format: in vivo, human; conditions: for MRAUCinf (metabolite‐to‐parent ratio for AUC): corrected for molecular weight, geometric mean (geometric %CV)
[2] = major circulating metabolites of ertugliflozin; cited from earlier work
[3] = cited from earlier work
[4] = tested on: T2DM and healthy subjects; assay: Safety and tolerability of a single 15-mg dose; format: in vivo, human
Method in brief: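 Open-label, nonrandomized single oral 15 mg dose (three 5-mg tablets) after a 4-hour fast. Usual antihyperglycemic agents were given 4 h post-dose. AEs were recorded throughout and coded with MedDRA 17.1. ECGs were taken at screening, predose and day 5. Sitting and supine/standing blood pressure and pulse were taken predose and at 1, 2, 4 and 96 h post-dose.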

[5] = tested on: urinary glucose excretion; assay: Change from baseline in 24-hour urinary glucose excretion; format: in vivo, human; conditions: for Change from baseline to day 1 in 24‐hour urinary glucose excretion, geometric mean / Change from baseline to day 1 in 24‐hour urinary glucose excretion, mean (SD) / Change from baseline to day 1 in 24‐hour urinary glucose excretion, median: 15 mg single oral dose
Method in brief: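 Single oral 15 mg dose given as three 5-mg tablets after a 4-hour fast. Baseline urine was collected on day –2 (–48 to –24 h) and post-dose urine in 0‑4, 4‑8, 8‑12 and 12‑24 h intervals, with glucose measured centrally. 24-h UGE is the sum of the intervals. Log-transformed change was compared by 1-way ANOVA against T2DM with normal renal function, without plasma glucose correction. eGFR bands: mild 60‑89, moderate 30‑59 mL/min.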

[6] = as high as 300 mg (single dose), 100 mg once daily (up to 14 days), 25 mg once daily (up to 12 weeks); ref data on file, 9, 10; cited from earlier work
[7] = Urinary excretion and renal clearance of ertugliflozin and metabolites; format: in vivo, human; conditions: subjects with normal renal function
[8] = tested on: SGLT2‐mediated glucose transport; assay: 24-hour inhibition of glucose reabsorption; format: in vivo, human; conditions: day 1
[9] = T2DM, moderate renal impairment
[10] = single 15‐mg dose, all renal function groups

CCOc1ccc(Cc2cc([C@]34OC[C@](CO)(O3)[C@@H](O)[C@H](O[C@@H]3O[C@H](C(=O)O)[C@@H](O)[C@H](O)[C@H]3O)[C@H]4O)ccc2Cl)cc1 [PF‐06481944, 3‐O‐β‐glucuronide]
median tmax range of metabolites ([1]; after ertugliflozin 15 mg, across all groups): 2 to 4 h | MRAUCinf (metabolite‐to‐parent ratio for AUC) ([1]; T2DM, mild renal impairment): 0.98 (45) | MRAUCinf (metabolite‐to‐parent ratio for AUC) [1, 9]: 1.26 (52) | MRAUCinf (metabolite‐to‐parent ratio for AUC) ([1]; T2DM, normal renal function): 0.93 (39) | MRAUCinf (metabolite‐to‐parent ratio for AUC) ([1]; T2DM, severe renal impairment): 1.03 (37) | MRAUCinf (metabolite‐to‐parent ratio for AUC) ([1]; healthy, normal renal function): 0.64 (29) | pharmacological activity of metabolite [2]: pharmacologically inactive

CCOc1ccc(Cc2cc([C@]34OC[C@](CO)(O3)[C@@H](O)[C@H](O)[C@H]4O)ccc2Cl)cc1 [ertugliflozin, Ertugliflozin]
Urinary excretion of unchanged drug, share of elimination ([3]; human absorption, distribution, metabolism, and excretion studies): 1.5% | median time to maximum concentration (tmax) ([3]; oral administration, fasted state, ref data on file, 15, 16): approximately 1 hour | terminal elimination half‐life (t1/2) ([3]; oral administration, ref data on file, 15, 16): approximately 17 hours | dose proportionality in exposure (AUC and Cmax) ([3]; over the range of 0.5 to 300 mg, ref data on file, 15, 16): dose proportionality | subjects experiencing hypoglycemia ([4]; T2DM mild renal impairment group, receiving glyburide): 1 subject | subjects experiencing hypoglycemia ([4]; T2DM severe renal impairment group, receiving long‐acting insulin): 2 subjects | subjects experiencing hypoglycemia ([4]; all groups (n = 36)): 3 subjects | intensity of AEs ([4]; single 15‐mg dose, all AEs): mild | deaths, serious AEs, severe AEs, discontinuations due to AEs [4, 10]: no deaths, serious AEs, severe AEs, or temporary or permanent discontinuations due to AEs | laboratory findings, vital signs, ECG findings [4, 10]: no abnormal laboratory findings or changes in vital signs (including postural changes) or ECG findings of clinical significance | tolerability [4, 10]: well tolerated | Change from baseline to day 1 in 24‐hour urinary glucose excretion, geometric mean ([5]; T2DM, mild renal impairment): 35.98 g | Change from baseline to day 1 in 24‐hour urinary glucose excretion, mean (SD) ([5]; T2DM, mild renal impairment): 48.67 (37.72) g | Change from baseline to day 1 in 24‐hour urinary glucose excretion, median ([5]; T2DM, mild renal impairment): 36.4 g | Change from baseline to day 1 in 24‐hour urinary glucose excretion, geometric mean [5, 9]: 27.55 g | Change from baseline to day 1 in 24‐hour urinary glucose excretion, mean (SD) [5, 9]: 32.64 (21.32) g | Change from baseline to day 1 in 24‐hour urinary glucose excretion, median [5, 9]: 28.8 g | Change from baseline to day 1 in 24‐hour urinary glucose excretion, geometric mean ([5]; T2DM, normal renal function): 72.31 g | Change from baseline to day 1 in 24‐hour urinary glucose excretion, mean (SD) ([5]; T2DM, normal renal function): 75.12 (24.36) g | Change from baseline to day 1 in 24‐hour urinary glucose excretion, median ([5]; T2DM, normal renal function): 68.1 g | Change from baseline to day 1 in 24‐hour urinary glucose excretion, geometric mean ([5]; T2DM, severe renal impairment): 10.09 g | Change from baseline to day 1 in 24‐hour urinary glucose excretion, mean (SD) ([5]; T2DM, severe renal impairment): 11.29 (5.81) g | Change from baseline to day 1 in 24‐hour urinary glucose excretion, median ([5]; T2DM, severe renal impairment): 10.3 g | Change from baseline to day 1 in 24‐hour urinary glucose excretion, geometric mean ([5]; healthy, normal renal function): 46.33 g | Change from baseline to day 1 in 24‐hour urinary glucose excretion, mean (SD) ([5]; healthy, normal renal function): 48.16 (14.04) g | Change from baseline to day 1 in 24‐hour urinary glucose excretion, median ([5]; healthy, normal renal function): 45.8 g | change from baseline in 24‐hour UGE, 1‐way ANOVA ([5]; T2DM, mild renal impairment): 36.0 g | change from baseline in 24‐hour UGE, 1‐way ANOVA [5, 9]: 27.6 g | change from baseline in 24‐hour UGE, 1‐way ANOVA ([5]; T2DM, normal renal function): 72.3 g | change from baseline in 24‐hour UGE, 1‐way ANOVA ([5]; T2DM, severe renal impairment): 10.1 g | tolerability of higher oral doses [6]: well tolerated | Ae96% [7]: approximately 1% | geometric mean change from baseline in 24‐hour percentage inhibition of glucose reabsorption ([8]; T2DM, mild renal impairment): 25.58% | geometric mean change from baseline in 24‐hour percentage inhibition of glucose reabsorption [8, 9]: 28.84% | geometric mean change from baseline in 24‐hour percentage inhibition of glucose reabsorption ([8]; T2DM, normal renal function): 33.34% | geometric mean change from baseline in 24‐hour percentage inhibition of glucose reabsorption ([8]; T2DM, severe renal impairment): 24.25% | geometric mean change from baseline in 24‐hour percentage inhibition of glucose reabsorption ([8]; healthy subjects): 29.19% | Tmax ([1]; human, plasma, po, 15 mg, median tmax, 15 mg single oral dose, across all groups): 1 to 1.51 h | predicted mean (90%CI) AUC from log‐linear regression vs BSA‐unnormalized eGFR ([1]; mild renal impairment (eGFR = 75 mL/min)): 1585 (1461‐1719) ng·h/mL | predicted mean (90%CI) AUC from log‐linear regression vs BSA‐unnormalized eGFR ([1]; moderate renal impairment (eGFR = 45 mL/min)): 1875 (1698‐2071) ng·h/mL | predicted mean (90%CI) AUC from log‐linear regression vs BSA‐unnormalized eGFR ([1]; normal renal function (eGFR = 105 mL/min)): 1340 (1194‐1503) ng·h/mL | predicted mean (90%CI) AUC from log‐linear regression vs BSA‐unnormalized eGFR ([1]; severe renal impairment (eGFR = 15 mL/min)): 2219 (1907‐2581) ng·h/mL
